{
  "source": "ChEMBL document CHEMBL4118144",
  "about": "“Design, Synthesis, and Testing of Potent, Selective Hepsin Inhibitors via Application of an Automated Closed-Loop Optimization Platform” (J Med Chem, 2018)",
  "key": {"[1]": {"target": "T1, Neutrophil elastase (Homo sapiens) (UniProt P08246)", "T1 sequence (whole entry)": "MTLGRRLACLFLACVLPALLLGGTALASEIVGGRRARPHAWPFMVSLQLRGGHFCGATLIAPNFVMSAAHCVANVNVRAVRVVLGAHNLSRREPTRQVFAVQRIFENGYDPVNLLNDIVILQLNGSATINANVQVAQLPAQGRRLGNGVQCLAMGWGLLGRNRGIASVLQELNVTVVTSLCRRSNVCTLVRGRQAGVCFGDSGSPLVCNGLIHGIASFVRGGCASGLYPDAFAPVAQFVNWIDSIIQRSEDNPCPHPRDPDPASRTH", "experiment": "Inhibition of human ELA2 using N-MeOSuc-Ala-Ala-Pro-Val-pNA as substrate at 10 uM after 60 mins by spectrophotometric method relative to control", "in_short": "(§1)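 Panel of ten serine proteases; percent inhibition read at compound concentrations of 1 µM and 10 µM, each value the mean of 2 experiments.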"}, "[2]": {"target": "Urokinase-type plasminogen activator (Homo sapiens, UniProt P00749)", "experiment": "Inhibition of recombinant C-terminal His10-tagged human uPA (M1 to L431 residues) expressed in mouse NS0 cells using Z-GGR-AMC as substrate after 15 mins by automated fluorescence assay", "in_short": "(§2)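 On-line assay integrated with the flow-synthesis platform: a 20 µL aliquot of each product solution captured automatically, HPLC-purified, then diluted and assayed.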"}, "Serine protease hepsin [3]": {"target": "Serine protease hepsin (Homo sapiens, UniProt P05981, D161E/R162K)", "experiment": "Inhibition of recombinant C-terminal His10-tagged human Hepsin (R45 to […] residues) D161E/ R162K double mutant expressed in mouse NS0 cells using Boc-QRR-AMC as substrate after 15 mins by automated fluorescence assay", "in_short": "as §2"}, "[4]": {"target": "Coagulation factor X (Homo sapiens) (UniProt P00742)", "sequence (P00742 41-179 limits assumed)": "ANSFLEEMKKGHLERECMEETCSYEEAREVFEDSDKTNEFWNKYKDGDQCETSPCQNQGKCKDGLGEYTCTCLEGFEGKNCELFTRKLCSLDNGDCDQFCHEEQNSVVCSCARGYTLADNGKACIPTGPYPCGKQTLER", "sequence (P00742 235-488 limits assumed)": "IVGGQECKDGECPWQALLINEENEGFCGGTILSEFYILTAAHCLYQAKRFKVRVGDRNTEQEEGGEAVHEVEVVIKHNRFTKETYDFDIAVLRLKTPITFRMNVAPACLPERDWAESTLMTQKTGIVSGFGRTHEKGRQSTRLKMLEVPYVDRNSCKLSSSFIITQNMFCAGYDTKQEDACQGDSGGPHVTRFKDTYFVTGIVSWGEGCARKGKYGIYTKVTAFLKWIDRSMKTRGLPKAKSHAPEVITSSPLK", "experiment": "Inhibition of factor 10a (unknown origin) at 1 uM after 15 mins by fluorescence assay relative to control", "in_short": "as §1"}, "Trypsin (Homo sapiens)": {"target": "Trypsin (Homo sapiens) (UniProt P07477+P07478+P35030)", "experiment": "Inhibition of human trypsin using Z-Gly-Pro-Arg-AMC as substrate at 10 uM after 60 mins by fluorescence spectrophotometric method relative to control", "format": "protein assay", "in_short": "as §1"}, "[5]": {"target": "T1, Neutrophil elastase (Homo sapiens)", "experiment": "Inhibition of human ELA2 using N-MeOSuc-Ala-Ala-Pro-Val-pNA as substrate at 1 uM after 60 mins by spectrophotometric method relative to control", "in_short": "as §1"}, "[6]": {"target": "T2, Suppressor of tumorigenicity 14 protein (Homo sapiens) (UniProt Q9Y5Y6)", "T2 sequence (whole entry)": "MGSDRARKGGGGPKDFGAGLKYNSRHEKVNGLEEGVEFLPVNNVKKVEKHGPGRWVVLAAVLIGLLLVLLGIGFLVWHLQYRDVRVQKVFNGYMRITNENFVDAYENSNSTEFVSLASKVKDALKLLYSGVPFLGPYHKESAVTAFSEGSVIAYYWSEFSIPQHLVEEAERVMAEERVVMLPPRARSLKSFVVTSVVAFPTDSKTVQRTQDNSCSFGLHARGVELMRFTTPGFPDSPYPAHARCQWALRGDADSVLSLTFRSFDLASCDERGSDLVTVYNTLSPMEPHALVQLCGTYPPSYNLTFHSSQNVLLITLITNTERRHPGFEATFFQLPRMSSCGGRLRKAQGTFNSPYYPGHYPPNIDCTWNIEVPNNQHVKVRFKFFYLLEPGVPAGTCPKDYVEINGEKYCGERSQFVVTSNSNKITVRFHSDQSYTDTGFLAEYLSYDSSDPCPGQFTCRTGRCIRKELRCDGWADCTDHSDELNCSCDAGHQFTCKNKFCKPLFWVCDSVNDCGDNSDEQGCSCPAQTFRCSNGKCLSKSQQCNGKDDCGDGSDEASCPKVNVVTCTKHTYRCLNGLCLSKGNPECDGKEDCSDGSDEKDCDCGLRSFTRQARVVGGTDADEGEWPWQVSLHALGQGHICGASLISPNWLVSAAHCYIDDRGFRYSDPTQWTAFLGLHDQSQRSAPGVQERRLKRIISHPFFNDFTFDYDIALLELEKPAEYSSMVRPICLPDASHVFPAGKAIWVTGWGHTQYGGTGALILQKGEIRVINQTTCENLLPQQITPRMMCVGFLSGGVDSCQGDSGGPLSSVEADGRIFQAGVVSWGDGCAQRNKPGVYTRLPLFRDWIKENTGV", "experiment": "Inhibition of matriptase (unknown origin) using BOC-QAR-AMC as substrate at 10 uM after 15 mins by fluorescence assay relative to control", "in_short": "as §1"}, "[7]": {"target": "Coagulation factor X (Homo sapiens) (UniProt P00742)", "experiment": "Inhibition of factor 10a (unknown origin) at 10 uM after 15 mins by fluorescence assay relative to control", "in_short": "as §1"}, "Serine protease hepsin [8]": {"target": "T3, Serine protease hepsin (Homo sapiens, UniProt P05981)", "T3 sequence (P05981 1-162 limits assumed)": "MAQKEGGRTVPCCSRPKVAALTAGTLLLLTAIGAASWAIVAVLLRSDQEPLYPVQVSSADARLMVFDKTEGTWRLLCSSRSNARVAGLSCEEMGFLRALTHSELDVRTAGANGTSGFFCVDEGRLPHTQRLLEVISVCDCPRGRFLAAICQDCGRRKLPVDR", "T3 sequence (P05981 163-417 limits assumed)": "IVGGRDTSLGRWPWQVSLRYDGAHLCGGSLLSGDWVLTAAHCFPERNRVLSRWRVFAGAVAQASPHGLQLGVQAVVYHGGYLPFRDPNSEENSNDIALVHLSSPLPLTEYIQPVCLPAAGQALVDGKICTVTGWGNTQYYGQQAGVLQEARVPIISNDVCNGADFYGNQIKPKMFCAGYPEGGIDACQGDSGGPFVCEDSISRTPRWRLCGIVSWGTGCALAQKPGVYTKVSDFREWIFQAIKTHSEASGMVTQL", "experiment": "Inhibition of hepsin-mediated conversion of Pro-HGF into active form in human HCC1937 cells assessed as decrease in MET phosphorylation at 1 uM preincubated for 30 mins followed by recombinant human pro-HGF addition measured after 30 mins by immunoblot method", "format": "cell-based", "in_short": "(§3)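 Hs578T or HCC1937 breast cells incubated with DMSO or inhibitor, then 50 ng/mL recombinant human Pro-HGF added; MET pathway activation (phospho-MET) assessed by immunoblotting.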"}, "Serine protease hepsin [9]": {"target": "T3, Serine protease hepsin", "experiment": "Inhibition of doxycycline induced hepsin-mediated loss of desmosomal junctions in human MCF10A cells at 1 to 10 uM preincubated for 30 mins followed by doxycycline addition measured after 6 hrs by desmoglein 2 staining-based confocal immunofluorescence microscopic analysis", "format": "cell-based", "in_short": "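MCF10A-Indu20-hepsin cells on coverslips pretreated 30 min with 1 or 10 µM compound or DMSO, then 100 ng/mL Dox for 6 h. Desmoglein 2 immunofluorescence: continuous pericellular staining scored positive, discontinuous or absent scored negative. Cells counted in 10 fields per treatment across three biological replicates; reported as percentages.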"}, "Serine protease hepsin [10]": {"target": "T3, Serine protease hepsin", "experiment": "Inhibition of hepsin-mediated conversion of Pro-HGF into active form in human Hs578T cells assessed as decrease in MET phosphorylation at 1 uM preincubated for 30 mins followed by recombinant human pro-HGF addition measured after 30 mins by immunoblot method", "format": "cell-based", "in_short": "as §3"}, "[11]": {"test_system": "Serine protease hepsin (Homo sapiens), P05981 [D161E,R162K]", "sequence (P05981 whole entry D161E/R162K)": "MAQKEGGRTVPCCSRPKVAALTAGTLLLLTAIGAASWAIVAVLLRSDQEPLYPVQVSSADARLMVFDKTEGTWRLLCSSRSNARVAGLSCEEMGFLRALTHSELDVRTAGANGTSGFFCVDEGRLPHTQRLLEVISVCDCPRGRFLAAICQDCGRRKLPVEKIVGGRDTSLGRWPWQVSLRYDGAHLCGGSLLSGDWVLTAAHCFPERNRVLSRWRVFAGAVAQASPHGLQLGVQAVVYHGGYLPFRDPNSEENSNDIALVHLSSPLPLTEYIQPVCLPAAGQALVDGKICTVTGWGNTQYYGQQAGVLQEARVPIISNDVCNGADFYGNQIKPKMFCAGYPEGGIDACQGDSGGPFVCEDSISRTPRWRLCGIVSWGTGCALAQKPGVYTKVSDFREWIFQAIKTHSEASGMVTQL", "experiment": "Inhibition of recombinant C-terminal His10-tagged human Hepsin (R45 to […] residues) D161E/ R162K double mutant expressed in mouse NS0 cells assessed as decrease in HGF beta chain formation at 1 uM incubated for 30 mins in presence of recombinant human pro-HGF by immunoblot method", "format": "cell-based", "in_short": "(§4)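 Recombinant human Pro-HGF incubated with recombinant human hepsin plus inhibitor at 37°C for 30 min; processing analysed by immunoblot with an antibody recognizing Pro-HGF and the α and β chains.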"}, "[12]": {"test_system": "Serine protease hepsin (Homo sapiens), P05981 [D161E,R162K]", "experiment": "Inhibition of recombinant C-terminal His10-tagged human Hepsin (R45 to […] residues) D161E/ R162K double mutant expressed in mouse NS0 cells assessed as decrease in HGF alpha chain formation at 1 uM incubated for 30 mins in presence of recombinant human pro-HGF by immunoblot method", "format": "cell-based", "in_short": "as §4"}},
  "note": "pIC50: −log10 of the molar value. Activity calls are given as the source filed them. No cut-off for these calls is given here.",
  "data": [
    {"smiles": "Cc1ccc(S(=O)(=O)N[C@@H](C(=O)Nc2ccc(C(=N)N)cc2)C2CCCCC2)cc1", "values": [
      {"measurement": "inhibition", "setting": "[1]", "value": "< 10", "unit": "%"},
      {"measurement": "pIC50", "setting": "[2]", "value": 5.36},
      {"measurement": "pIC50", "setting": "Serine protease hepsin [3]", "value": 7.48},
      {"measurement": "inhibition", "setting": "[4]", "value": "< 10", "unit": "%"},
      {"measurement": "inhibition", "setting": "Trypsin (Homo sapiens)", "value": 96, "unit": "%"},
      {"measurement": "inhibition", "setting": "[5]", "value": "< 10", "unit": "%"},
      {"measurement": "inhibition", "setting": "[6]", "value": "< 10", "unit": "%"},
      {"measurement": "inhibition", "setting": "[7]", "value": "< 10", "unit": "%"}
    ]},
    {"smiles": "N=C(N)c1ccc(NC(=O)[C@H](NS(=O)(=O)c2ccc(F)cc2)C2CCCCC2)cc1", "values": [
      {"measurement": "inhibition", "setting": "[1]", "value": "< 10", "unit": "%"},
      {"measurement": "pIC50", "setting": "[2]", "value": "< 4.85"},
      {"measurement": "pIC50", "setting": "Serine protease hepsin [3]", "value": 7.05},
      {"measurement": "inhibition", "setting": "[4]", "value": "< 10", "unit": "%"},
      {"measurement": "inhibition", "setting": "Trypsin (Homo sapiens)", "value": 97, "unit": "%"},
      {"measurement": "inhibition", "setting": "[5]", "value": "< 10", "unit": "%"},
      {"measurement": "inhibition", "setting": "[6]", "value": "< 10", "unit": "%"},
      {"measurement": "inhibition", "setting": "[7]", "value": "< 10", "unit": "%"}
    ]},
    {"smiles": "Cc1ccc(S(=O)(=O)N[C@@H](C(=O)Nc2ccc(C(=N)N)cc2)c2ccccc2)cc1", "values": [
      {"measurement": "inhibition", "setting": "[1]", "value": "< 10", "unit": "%"},
      {"measurement": "inhibition", "setting": "Serine protease hepsin [8]", "value": "Active"},
      {"measurement": "inhibition", "setting": "Serine protease hepsin [9]", "value": "Active"},
      {"measurement": "inhibition", "setting": "[4]", "value": "< 10", "unit": "%"},
      {"measurement": "inhibition", "setting": "Serine protease hepsin [10]", "value": "Active"},
      {"measurement": "inhibition", "setting": "Trypsin (Homo sapiens)", "value": 93, "unit": "%"},
      {"measurement": "inhibition", "setting": "[11]", "value": "Active"},
      {"measurement": "inhibition", "setting": "[5]", "value": "< 10", "unit": "%"},
      {"measurement": "inhibition", "setting": "[6]", "value": "< 10", "unit": "%"},
      {"measurement": "inhibition", "setting": "[12]", "value": "Active"},
      {"measurement": "inhibition", "setting": "[7]", "value": "< 10", "unit": "%"}
    ]}
  ]
}
